Source: ChEMBL document CHEMBL4689842, “EUbOPEN Chemogenomics Library wave 1” (2021)

System: HEK-293T
Assay: Multiplex assay against HEK293T;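 as to Population Tubulin-Different-Phenotype (%): share of the cells with healthy nuclei that show this phenotype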
Format: toxicity, cell-based
Conditions: human
How it was run: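 Cells were classed with CellPathfinder machine-learning gating, first as Hoechst high-intensity objects or normal cells, then (normal cells) as healthy, pyknosed or fragmented nuclei, and finally (pyknosed cells) as mitotic or apoptotic. Staining of live cells at seeding used Hoechst33342, BioTracker Green Microtubule Cytoskeleton Dye, MitoTracker Red and Annexin V Alexa Fluor 680, with imaging on a CQ1 microscope at 37°C and 5% CO2 after compound addition. Tubulin, mitochondrial-mass and membrane-permeability phenotypes are per cents of healthy-nucleus cells.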

[1] = 12 h, 1 µM, compound concentration 1 uM, replicate 1
[2] = 12 h, 1 µM, compound concentration 1 uM, replicate 2
[3] = 12 h, 10 µM, compound concentration 10 uM, replicate 1
[4] = 12 h, 10 µM, compound concentration 10 uM, replicate 2
[5] = 24 h, 1 µM, compound concentration 1 uM, replicate 1
[6] = 24 h, 1 µM, compound concentration 1 uM, replicate 2
[7] = 24 h, 10 µM, compound concentration 10 uM, replicate 1
[8] = 24 h, 10 µM, compound concentration 10 uM, replicate 2
[9] = 48 h, 1 µM, compound concentration 1 uM, replicate 1
[10] = 48 h, 1 µM, compound concentration 1 uM, replicate 2
[11] = 48 h, 10 µM, compound concentration 10 uM, replicate 1
[12] = 48 h, 10 µM, compound concentration 10 uM, replicate 2

CC(C)NCC(O)COc1ccc(CCOCC2CC2)cc1.Cl (stereo not given) [BETAXOLOL HYDROCHLORIDE]
Population Apoptotic (%) [1]: 43%
Population Fragmented Nuclei (%) [1]: 7%
Population Healthy Nuclei (%) [1]: 49%
Population Hoechst High Intensity Objects (%) [1]: 10%
Population Membrane Permeable-Phenotype (%) [1]: 3%
Population Mitochondria Different-Phenotype (%) [1]: 82%
Population Mitotic Cells (%) [1]: 56%
Population Normal (%) [1]: 89%
Population Pyknosed Nuclei (%) [1]: 43%
Population Tubulin-Different-Phenotype (%) [1]: 56%
Total Cell Count [1]: 343
Population Apoptotic (%) [2]: 12%
Population Fragmented Nuclei (%) [2]: 6%
Population Healthy Nuclei (%) [2]: 43%
Population Hoechst High Intensity Objects (%) [2]: 1%
Population Membrane Permeable-Phenotype (%) [2]: 8%
Population Mitochondria Different-Phenotype (%) [2]: 14%
Population Mitotic Cells (%) [2]: 87%
Population Normal (%) [2]: 98%
Population Pyknosed Nuclei (%) [2]: 50%
Population Tubulin-Different-Phenotype (%) [2]: 19%
Total Cell Count [2]: 227
Population Apoptotic (%) [3]: 55%
Population Fragmented Nuclei (%) [3]: 9%
Population Hoechst High Intensity Objects (%) [3]: 13%
Population Membrane Permeable-Phenotype (%) [3]: 1%
Population Mitochondria Different-Phenotype (%) [3]: 100%
Population Mitotic Cells (%) [3]: 44%
Population Normal (%) [3]: 86%
Population Pyknosed Nuclei (%) [3]: 59%
Population Tubulin-Different-Phenotype (%) [3]: 95%
Total Cell Count [3]: 247
Population Apoptotic (%) [4]: 36%
Population Fragmented Nuclei (%) [4]: 3%
Population Healthy Nuclei (%) [4]: 30%
Population Hoechst High Intensity Objects (%) [4]: 2%
Population Membrane Permeable-Phenotype (%) [4]: 6%
Population Mitochondria Different-Phenotype (%) [4]: 71%
Population Mitotic Cells (%) [4]: 63%
Population Normal (%) [4]: 97%
Population Pyknosed Nuclei (%) [4]: 65%
Population Tubulin-Different-Phenotype (%) [4]: 77%
Total Cell Count [4]: 259
Population Apoptotic (%) [5]: 45%
Population Fragmented Nuclei (%) [5]: 6%
Population Healthy Nuclei (%) [5]: 60%
Population Hoechst High Intensity Objects (%) [5]: 7%
Population Membrane Permeable-Phenotype (%) [5]: 2%
Population Mitochondria Different-Phenotype (%) [5]: 65%
Population Mitotic Cells (%) [5]: 54%
Population Normal (%) [5]: 92%
Population Pyknosed Nuclei (%) [5]: 33%
Population Tubulin-Different-Phenotype (%) [5]: 37%
Total Cell Count [5]: 403
Population Apoptotic (%) [6]: 10%
Population Healthy Nuclei (%) [6]: 64%
Population Hoechst High Intensity Objects (%) [6]: 1%
Population Membrane Permeable-Phenotype (%) [6]: 7%
Population Mitochondria Different-Phenotype (%) [6]: 22%
Population Mitotic Cells (%) [6]: 89%
Population Normal (%) [6]: 98%
Population Pyknosed Nuclei (%) [6]: 29%
Population Tubulin-Different-Phenotype (%) [6]: 32%
Total Cell Count [6]: 314
Population Apoptotic (%) [7]: 69%
Population Fragmented Nuclei (%) [7]: 11%
Population Healthy Nuclei (%) [7]: 32%
Population Hoechst High Intensity Objects (%) [7]: 15%
Population Membrane Permeable-Phenotype (%) [7]: 4%
Population Mitochondria Different-Phenotype (%) [7]: 98%
Population Mitotic Cells (%) [7]: 30%
Population Normal (%) [7]: 84%
Population Pyknosed Nuclei (%) [7]: 55%
Population Tubulin-Different-Phenotype (%) [7]: 80%
Total Cell Count [7]: 258
Population Apoptotic (%) [8]: 47%
Population Fragmented Nuclei (%) [8]: 2%
Population Healthy Nuclei (%) [8]: 50%
Population Hoechst High Intensity Objects (%) [8]: 5%
Population Membrane Permeable-Phenotype (%) [8]: 3%
Population Mitochondria Different-Phenotype (%) [8]: 80%
Population Mitotic Cells (%) [8]: 52%
Population Normal (%) [8]: 94%
Population Pyknosed Nuclei (%) [8]: 46%
Population Tubulin-Different-Phenotype (%) [8]: 82%
Total Cell Count [8]: 321
Population Apoptotic (%) [9]: 28%
Population Fragmented Nuclei (%) [9]: 8%
Population Healthy Nuclei (%) [9]: 79%
Population Hoechst High Intensity Objects (%) [9]: 5%
Population Membrane Permeable-Phenotype (%) [9]: 1%
Population Mitochondria Different-Phenotype (%) [9]: 28%
Population Mitotic Cells (%) [9]: 71%
Population Normal (%) [9]: 94%
Population Pyknosed Nuclei (%) [9]: 12%
Population Tubulin-Different-Phenotype (%) [9]: 31%
Total Cell Count [9]: 701
Population Apoptotic (%) [10]: 11%
Population Fragmented Nuclei (%) [10]: 6%
Population Healthy Nuclei (%) [10]: 81%
Population Hoechst High Intensity Objects (%) [10]: 3%
Population Membrane Permeable-Phenotype (%) [10]: 4%
Population Mitochondria Different-Phenotype (%) [10]: 6%
Population Mitotic Cells (%) [10]: 88%
Population Normal (%) [10]: 97%
Population Pyknosed Nuclei (%) [10]: 11%
Population Tubulin-Different-Phenotype (%) [10]: 22%
Total Cell Count [10]: 601
Population Apoptotic (%) [11]: 67%
Population Fragmented Nuclei (%) [11]: 14%
Population Healthy Nuclei (%) [11]: 48%
Population Hoechst High Intensity Objects (%) [11]: 14%
Population Membrane Permeable-Phenotype (%) [11]: 0%
Population Mitochondria Different-Phenotype (%) [11]: 84%
Population Mitotic Cells (%) [11]: 32%
Population Normal (%) [11]: 85%
Population Pyknosed Nuclei (%) [11]: 36%
Population Tubulin-Different-Phenotype (%) [11]: 61%
Total Cell Count [11]: 288
Population Apoptotic (%) [12]: 40%
Population Fragmented Nuclei (%) [12]: 4%
Population Healthy Nuclei (%) [12]: 72%
Population Hoechst High Intensity Objects (%) [12]: 4%
Population Membrane Permeable-Phenotype (%) [12]: 1%
Population Mitochondria Different-Phenotype (%) [12]: 63%
Population Mitotic Cells (%) [12]: 59%
Population Normal (%) [12]: 95%
Population Pyknosed Nuclei (%) [12]: 23%
Population Tubulin-Different-Phenotype (%) [12]: 77%
Total Cell Count [12]: 435
